Apaf1 inhib: inhibitors of human Apaf-1 apoptosome | reconstituted apoptosome caspase-3 activity, DEVD-Rh110 fluorescence | inhibition, % at 20 µM | 0.71% of 330,000 active | AID 489030; active = inhibition of at least 40% at 20 µM;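 also: plate controls were DMSO wells for no effect and DEVD-CHO caspase inhibitor wells for full effect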
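Assay system – apoptosome proteins · Medium – Hepes buffer, pH 7.5 · Also added – cytochrome c with DEVD-Rh110 · Timing – 30 min compound preincubation, 50 min activation, room temperature · Detection – Rh110 fluorescence, excitation 480 nm, emission 540 nm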
SIAE inh: blocks human sialic acid acetylesterase. Q9HAT2. inhibition, % at 9.66 µM. 0.69% of 370,000 active. SIAE FP-Rh probe binding, fluorescence polarization;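 active = inhibition above a cutoff: mean of compounds within the control limits plus 3 SD of those, cut at about 17% in these data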;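 also: 0% = plate median of compound wells and 100% = probe without SIAE protein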
TCR-CD3 inh: blocks the human TCR-CD3 interaction. TAMRA-labeled TCR probe fluorescence, biochemical. inhibition, % at 9.4 µM. 0.37% of 360,000 active. AID 651800;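 also: recombinant mutant TCR 2C K166C tagged with TAMRA read by polarization; 0% = receptor in buffer alone and 100% = receptor with positive control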
TDP2 inh: TDP2 (human) inhibition, absorbance primary screen; O95551; recombinant TDP2, T5PNP hydrolysis, p-nitrophenol absorbance 415 nm; inhibition, % at 12.8 µM; 0.34% of 370,000 active;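 active = inhibition above the mean of all tested compounds plus 3 SD, set per campaign, cut at about 25% in these data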;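 also: 0% = DMSO with enzyme and 100% = buffer with substrate but no TDP2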
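Material: recombinant human TDP2; quantity: TDP2 enzyme at 120 nM final; medium: Tris-HCl pH 7.5 with MgCl2; compound: single concentration, 12.8 µM nominal, with 1% DMSO; incubation: 2 h enzyme incubation at 37 °C; signal: epi absorbance; measure: percent inhibition; benchmarks: high control without enzyme, low control DMSO plus TDP2; repeats: singlicate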
PAD4 inh: blocks human protein arginine deiminase 4. inhibition, % at 6.36 µM. recombinant PAD4, RCA probe fluorescence polarization. Q9UM07. AID 485272. 0.41% of 330,000 active;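 active = percent inhibition above a cutoff equal to the mean of all tested compounds plus 3 SD, cut at about 15% in these data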;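 also: 0% = PAD4 with RCA probe and DMSO and 100% = probe without PAD4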
GSTO1 counter: counter-screen for RBBP9 inhibitors: inhibitors of human GSTO1; P78417; recombinant GSTO1, activity-based probe fluorescence polarization; inhibition, % at 5.96 µM; 1.1% of 300,000 active; AID 1974;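 active = inhibition above the campaign mean inhibition plus 3 SD, cut at about 35% in these data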;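 also: 0% = GSTO1-1 with DMSO and 100% = wells lacking GSTO1-1 enzyme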
Target sequence (P78417 whole entry, looked up): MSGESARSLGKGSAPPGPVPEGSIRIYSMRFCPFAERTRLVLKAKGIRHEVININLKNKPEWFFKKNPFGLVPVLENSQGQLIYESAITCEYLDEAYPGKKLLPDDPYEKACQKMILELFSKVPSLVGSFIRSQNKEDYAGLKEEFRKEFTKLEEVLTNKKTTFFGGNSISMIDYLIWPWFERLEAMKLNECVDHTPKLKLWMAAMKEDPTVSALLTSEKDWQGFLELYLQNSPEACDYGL
BSA TAMRA ctr: interferes with TAMRA-BSA probe, flagging TCR-CD3 hits. shares compounds with TCR-CD3 inh. inhibition, % at 9.4 µM. TAMRA-labeled BSA probe fluorescence counterscreen. 10% of 1,200 active; in the data active = inhibition above about 23%;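 also: 0% = buffer low control and 100% = reference high control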
TCR-CD3 inh conf: TCR-CD3 interaction inhibition, confirmation; shares compounds with TCR-CD3 inh; 48% of 1,200 active; inhibition, % at 9.4 µM; TAMRA-labeled TCR probe fluorescence binding assay
SIAE confirm: human SIAE inhibition, confirmation; inhibition, % at 9.66 µM; 13% of 2,300 active; SIAE FP-Rh activity-based probe, fluorescence polarization; shares compounds with SIAE inh;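 active = mean inhibition of the replicates above the hit cutoff set in the primary screen, cut at about 17% in these data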;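 also: 0% = SIAE with DMSO and probe and 100% = probe without SIAE; inhibitors lower polarization as more probe stays unbound to SIAE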
The depositor's hits bear a star. Most compounds without a hit are left out; they make up all but 2.4% or so of the library. Rule as the data show it, unless noted: active = inhibition above about 19%; inactive = the rest.

What do the screens show for `Cc1cccc(Nc2nnc(SCC(=O)Nc3ccccc3[N+](=O)[O-])s2)c1C`?
Apaf1 inhib: 15; SIAE inh: 7; TCR-CD3 inh: -4; TDP2 inh: 4; PAD4 inh: -4; GSTO1 counter: 7

What do the screens show for `C[C@](N)(Cc1ccc(O)c(O)c1)C(=O)O`?
SIAE inh: 18*; TCR-CD3 inh: 22*; TDP2 inh: 5; BSA TAMRA ctr: -5; TCR-CD3 inh conf: 2; SIAE confirm: 7

What do the screens show for `Nc1ccn([C@@H]2O[C@H](C(=O)N[C@H](Cc3ccccc3)C(=O)N3CCN(CCO)CC3)[C@@H](O)[C@H]2O)c(=O)n1`?
SIAE inh: 5; TCR-CD3 inh: 0; TDP2 inh: -6

How did C=CCN(CC(=O)NCc1ccc(OC)cc1)C(=O)c1csnn1 do in these assays?
Apaf1 inhib: -5; SIAE inh: -4; TCR-CD3 inh: 5; TDP2 inh: 6; PAD4 inh: 0; GSTO1 counter: 6

What do the screens show for `CCOc1ccc(NS(=O)(=O)c2ccc(C(=O)NNC(=O)c3ccccc3O)cc2)cc1`?
Apaf1 inhib: 5; SIAE inh: 9; TCR-CD3 inh: 23*; TDP2 inh: -12; PAD4 inh: -9; GSTO1 counter: 7; BSA TAMRA ctr: -9; TCR-CD3 inh conf: 23*

Results for Cc1ccc(C)c(N(CC(=O)Nc2ccc(-c3nc4ccc(C)cc4s3)cc2)S(C)(=O)=O)c1 ?
Apaf1 inhib: 9; SIAE inh: -5; TCR-CD3 inh: 20*; TDP2 inh: 6; PAD4 inh: 0; GSTO1 counter: -7; BSA TAMRA ctr: 9; TCR-CD3 inh conf: 15

What do the screens show for `O=C(Nc1cccc2[nH]ncc12)NS(=O)(=O)c1ccccc1`?
Apaf1 inhib: 5; SIAE inh: 48*; TCR-CD3 inh: 58*; TDP2 inh: -3; PAD4 inh: 8; GSTO1 counter: 1; BSA TAMRA ctr: 35*; TCR-CD3 inh conf: 27*; SIAE confirm: 9

What do the screens show for `CCOc1ccc(Nc2ccc(N)c(S(=O)(=O)O)c2)cc1`?
SIAE inh: 21*; TCR-CD3 inh: 42*; TDP2 inh: -5; BSA TAMRA ctr: 2; TCR-CD3 inh conf: 21*; SIAE confirm: 9

Results for Cn1cc(CN(Cc2ccccc2)C[C@@H]2CCC(=O)N2)c(-c2ccccc2F)n1 ?
Apaf1 inhib: 1; SIAE inh: 0; TCR-CD3 inh: 0; TDP2 inh: 2; PAD4 inh: 7; GSTO1 counter: 11

Results for N#CCCN(C(=O)COC(=O)CNC(=O)c1ccc(-c2ccccc2)cc1)c1ccc(F)cc1 ?
Apaf1 inhib: 30; SIAE inh: 6; TCR-CD3 inh: 0; TDP2 inh: -2; PAD4 inh: -4; GSTO1 counter: 6

How did COCCCNC(=S)N/N=C/c1ccc(O)cc1O do in these assays?
Apaf1 inhib: -16; SIAE inh: 13; TCR-CD3 inh: 20*; TDP2 inh: 1; PAD4 inh: 3; GSTO1 counter: -8; BSA TAMRA ctr: -16; TCR-CD3 inh conf: -5

What do the screens show for `O=C(N/N=C/c1ccoc1)c1ccccc1O`?
Apaf1 inhib: 7; SIAE inh: 19*; TCR-CD3 inh: 25*; TDP2 inh: 6; PAD4 inh: -4; GSTO1 counter: 5; BSA TAMRA ctr: -19; TCR-CD3 inh conf: 15; SIAE confirm: 16

How did Cc1ccc(C(=O)OCC(=O)NNC(=O)COc2ccc(Cl)cc2)c(O)c1 do in these assays?
Apaf1 inhib: 2; SIAE inh: -1; TCR-CD3 inh: 27*; TDP2 inh: 2; PAD4 inh: -1; GSTO1 counter: 2; BSA TAMRA ctr: 1; TCR-CD3 inh conf: 12

Results for CCCCn1c(N)c(N(CC(C)C)C(=O)c2ccc(COc3ccccc3)o2)c(=O)[nH]c1=O ?
Apaf1 inhib: 2; SIAE inh: 2; TCR-CD3 inh: -2; TDP2 inh: 8; PAD4 inh: 0; GSTO1 counter: 0

Screening data (PubChem BioAssay)
